{"source": "paper PMC9401565", "about": "(Clinical Cancer Research, 2021)", "key": {"[1]": {"test_system": "UPN-IbruR MCL xenograft", "assay": "UPN-IbruR xenograft model, tumor growth", "format": "in vivo, CB17-SCID mice", "details": "25 mg/kg, every day, 17 days", "summary_of_the_method": "(§1)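 CB17-SCID mice were inoculated subcutaneously with […] REC-1GFP+Luc+ or UPN-IbruR cells. Tumor growth and vital parameters were monitored. Mice received oral test compound at 25 mg/kg daily or vehicle for 17 days. Endpoint tumor burden was read by bioluminescence for REC-1 and by caliper for UPN-IbruR. TGI was calculated versus vehicle.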"}, "[2]": {"test_system": "MINO MCL xenograft", "assay": "MINO MCL xenograft model, tumor growth inhibition", "format": "in vivo, nude mice", "details": "orally, twice a day, 16-day treatment"}, "[3]": {"test_system": "phosphopeptides in PBMC", "format": "in vivo, human", "details": "early-responder patients, 4-hour postdose"}, "[4]": {"molecular_target": "T1, TXK (Homo sapiens, UniProt P42681)", "T1 sequence (P42681 1-527)": "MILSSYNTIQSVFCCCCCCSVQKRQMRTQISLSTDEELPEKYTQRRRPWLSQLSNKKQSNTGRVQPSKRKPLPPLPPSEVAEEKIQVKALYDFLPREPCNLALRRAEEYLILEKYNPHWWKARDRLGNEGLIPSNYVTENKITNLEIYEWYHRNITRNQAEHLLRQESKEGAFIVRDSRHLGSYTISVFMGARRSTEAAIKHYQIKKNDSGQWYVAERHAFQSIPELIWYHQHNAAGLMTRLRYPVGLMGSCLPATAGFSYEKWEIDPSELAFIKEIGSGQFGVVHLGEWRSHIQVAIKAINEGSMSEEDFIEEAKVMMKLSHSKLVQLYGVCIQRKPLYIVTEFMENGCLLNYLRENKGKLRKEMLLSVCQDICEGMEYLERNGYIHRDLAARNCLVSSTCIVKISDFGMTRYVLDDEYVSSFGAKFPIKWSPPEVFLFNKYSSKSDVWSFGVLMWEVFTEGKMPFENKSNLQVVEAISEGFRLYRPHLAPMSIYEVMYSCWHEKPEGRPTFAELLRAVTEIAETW", "assay": "KINOMEscan quantitative binding assay"}, "[5]": {"test_system": "BCR pathway in DoHH-2 cells", "assay": "BCR downstream signaling in IgM-stimulated cells, Western blot", "format": "cell-based", "details": "IgM-stimulated DoHH-2"}, "[6]": {"test_system": "REC-BTK^C481S cells", "assay": "CellTiter-Glo viability assay", "format": "cell-based", "details": "REC-1–BTK^C481S"}, "[7]": {"test_system": "REC-BTK^KO cells", "assay": "CellTiter-Glo viability assay", "format": "cell-based"}, "[8]": {"test_system": "p-BTK, MYC, YES1", "assay": "Immunoblot of p-BTK, Ikaros, MYC and YES1 in PBMC lysates of patients with CLL", "format": "in vivo, human", "details": "early-responder patients, 4 hours posttreatment"}, "[9]": {"test_system": "BTK and AKT phosphorylation", "assay": "MINO xenograft, intratumor BCR-related kinases by Western blot", "format": "in vivo, nude mice", "details": "single oral gavage 50 mg/kg", "summary_of_the_method": "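Nude mice aged 6–7 weeks were implanted subcutaneously with 5 × 10^6 MINO cells. Dosing was oral once tumors reached 100–200 mm3. Tumor protein extracts were immunoblotted for BCR-related kinases. Densitometry was normalized to GAPDH or tubulin and referred to the control sample.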"}, "[10]": {"molecular_target": "T2, BTK (Homo sapiens, UniProt Q06187)", "T2 sequence (Q06187 whole entry)": "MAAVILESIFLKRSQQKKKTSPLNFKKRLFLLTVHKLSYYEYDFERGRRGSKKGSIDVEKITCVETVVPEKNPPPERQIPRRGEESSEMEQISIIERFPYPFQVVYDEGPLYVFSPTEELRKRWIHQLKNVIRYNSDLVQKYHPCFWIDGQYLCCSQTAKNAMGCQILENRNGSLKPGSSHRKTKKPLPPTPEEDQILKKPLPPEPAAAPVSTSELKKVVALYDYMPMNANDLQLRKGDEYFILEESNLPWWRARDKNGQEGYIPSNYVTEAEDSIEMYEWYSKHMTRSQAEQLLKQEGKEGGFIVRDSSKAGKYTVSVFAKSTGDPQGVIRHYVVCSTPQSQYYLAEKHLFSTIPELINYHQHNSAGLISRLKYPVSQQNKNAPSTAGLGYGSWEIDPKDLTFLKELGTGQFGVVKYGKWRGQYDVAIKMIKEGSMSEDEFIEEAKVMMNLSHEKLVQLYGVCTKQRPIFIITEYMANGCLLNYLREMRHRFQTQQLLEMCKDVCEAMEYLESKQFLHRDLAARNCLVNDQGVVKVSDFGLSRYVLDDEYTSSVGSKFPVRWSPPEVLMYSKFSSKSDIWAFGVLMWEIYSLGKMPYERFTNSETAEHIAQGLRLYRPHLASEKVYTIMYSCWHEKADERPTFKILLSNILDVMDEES", "assay": "KINOMEscan quantitative binding assay"}, "[11]": {"molecular_target": "BTK^C481S (Homo sapiens, UniProt Q06187, C481S)", "sequence (Q06187 whole entry C481S)": "as the sequence (Q06187 whole entry) above, with C481S counted along it", "assay": "BTK kinase activity assay, 33P-ATP filtration", "format": "biochemical", "details": "BTK^C481S vs BTK^wt"}, "[12]": {"test_system": "REC-BTK^wt (REC-1) cells", "assay": "CellTiter-Glo viability assay", "format": "cell-based", "details": "Homo sapiens, Rec1, 72 h"}, "[13]": {"molecular_target": "BTK^wt (Homo sapiens, UniProt Q06187)", "sequence (Q06187 whole entry)": "as the sequence (Q06187 whole entry) above", "assay": "BTK kinase activity assay, 33P-ATP filtration", "format": "biochemical"}, "[14]": {"molecular_target": "JAK3 (Homo sapiens, UniProt P52333)", "sequence (P52333 781-1124 limits assumed)": "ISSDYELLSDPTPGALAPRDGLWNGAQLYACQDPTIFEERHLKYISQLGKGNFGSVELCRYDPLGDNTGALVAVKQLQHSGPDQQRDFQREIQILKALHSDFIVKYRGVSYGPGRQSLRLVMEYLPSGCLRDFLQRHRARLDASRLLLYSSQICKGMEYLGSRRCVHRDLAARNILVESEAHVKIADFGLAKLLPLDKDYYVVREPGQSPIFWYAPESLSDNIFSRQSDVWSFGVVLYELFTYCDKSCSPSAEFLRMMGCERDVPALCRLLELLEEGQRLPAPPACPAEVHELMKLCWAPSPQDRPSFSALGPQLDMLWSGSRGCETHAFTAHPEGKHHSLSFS", "assay": "KINOMEscan quantitative binding assay"}, "[15]": {"molecular_target": "T2, BTK", "assay": "BTK occupancy in patient PBMC lysates", "format": "in vivo", "details": "6 patients with CLL, 4 hours after treatment"}, "[16]": {"test_system": "REC-1^GFP+LUC+ MCL xenograft", "assay": "REC-1 xenograft model, tumor growth inhibition", "format": "in vivo, CB17-SCID mice", "details": "25 mg/kg, every day, 17-day dosing", "summary_of_the_method": "as §1"}, "[17]": {"test_system": "10 parental B-NHL cell lines", "assay": "CellTiter-Glo viability assay, mean over cell line panel", "format": "cell-based", "details": "72 h, read-out: mean GI50"}, "[18]": {"test_system": "CLL, MCL, WM", "details": "cited from earlier work; for preliminary overall response rate (ORR): 200 mg daily monotherapy, median follow-up 7 months ref 17"}, "[19]": {"test_system": "CLL", "assay": "Phase I trial NCT03671590, clinical outcome of 6 patients with CLL", "format": "in vivo, human", "summary_of_the_method": "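Relapsed/refractory CLL patients in trial NCT03671590 took oral test compound once daily (200, 300 or 400 mg) until progression or intolerable toxicity. ALC was recorded on day 1. CLL cell percentage was derived from ALC against the upper normal limit. Best tumor reduction was assessed at C3D1 and graded as partial response or stable disease.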"}, "[20]": {"assay": "PK analysis, TG-1701 plasma concentrations", "format": "in vivo, human", "details": "patients, from 100 to 300 mg"}, "[21]": {"test_system": "MCL cell lines", "assay": "CellTiter-Glo viability assay, mean over MCL cell lines", "format": "cell-based", "details": "72 h, read-out: mean GI50"}}, "note": "Like-named read-outs stand apart in the source and are kept apart here.", "data": [{"smiles": "CC#CC(=O)N1CC[C@@H](n2cc(-c3ccc(Oc4c(F)cccc4F)cc3)c3c(N)n[nH]c(=O)c32)C1", "note": "[TG-1701]", "values": [{"measurement": "sensitivity of UPN-IbruR tumors", "setting": "[1]", "result": "almost insensitive"}, {"measurement": "TGI", "setting": "[2]; 25 mg/kg", "result": 56, "unit": "%"}, {"measurement": "TGI", "setting": "[2]; 50 mg/kg", "result": 72, "unit": "%"}, {"measurement": "TGI", "setting": "[2]; 100 mg/kg", "result": 78, "unit": "%"}, {"measurement": "phosphorylation of Ikaros p-Ser442/445 upon treatment", "setting": "[3]", "result": "totally dephosphorylated"}, {"measurement": "Kd fold higher than that of ibrutinib", "setting": "[4]", "result": 68, "unit": "fold"}, {"measurement": "concentration of maximal effects on BCR downstream signaling", "setting": "[5]", "result": 100, "unit": "nmol/L"}, {"measurement": "fold less sensitive compared with parental REC-1 cells", "setting": "[6]", "result": 2.8, "unit": "fold"}, {"measurement": "sensitivity of REC-BTK^KO cells", "setting": "[7]", "result": "refractory"}, {"measurement": "downregulation of MYC protein", "setting": "[8]", "result": 48, "unit": "%"}, {"measurement": "downregulation of p-BTK protein", "setting": "[8]", "result": 70, "unit": "%"}, {"measurement": "increase of YES1 levels", "setting": "[8]", "result": "~5", "unit": "fold"}, {"measurement": "duration of BTK and AKT dephosphorylation in tumor", "setting": "[9]", "result": "at least 24 hours"}, {"measurement": "earliest time of AKT dephosphorylation in tumor", "setting": "[9]", "result": 4, "unit": "h"}, {"measurement": "earliest time of BTK dephosphorylation in tumor", "setting": "[9]", "result": 2, "unit": "h"}, {"measurement": "Kd", "setting": "[10]", "result": 0.003, "unit": "µM"}, {"measurement": "fold decrease in inhibitory kinase activity", "setting": "[11]", "result": 54.8, "unit": "fold"}, {"measurement": "GI50", "setting": "[12]", "result": 3.83, "unit": "µM"}, {"measurement": "EC50", "setting": "[13]", "result": 0.0067, "unit": "µM"}, {"measurement": "Kd fold higher than that of ibrutinib", "setting": "[14]", "result": "> 94", "unit": "fold"}, {"measurement": "BTK occupancy", "setting": "[15]", "result": "Near-complete BTK occupancy"}, {"measurement": "tumor TGI versus vehicle", "setting": "[16]", "result": 53, "unit": "%"}, {"measurement": "GI50", "setting": "[17]", "result": 6.4, "unit": "µM"}, {"measurement": "preliminary overall response rate (ORR)", "setting": "[18]; CLL", "result": 95, "unit": "%"}, {"measurement": "preliminary overall response rate (ORR)", "setting": "[18]; MCL", "result": 50, "unit": "%"}, {"measurement": "complete responses (CR)", "setting": "[18]; TG-1701 monotherapy ref 17", "result": "No complete responses (CR) are confirmed"}, {"measurement": "preliminary overall response rate (ORR)", "setting": "[18]; WM", "result": 95, "unit": "%"}, {"measurement": "Clinical outcome (% reduction)", "setting": "[19]; patient AII-0011, 400–300 mg daily", "result": 87, "unit": "%"}, {"measurement": "Clinical outcome (% reduction)", "setting": "[19]; patient AIJ-0001, 200 mg daily", "result": 38, "unit": "%"}, {"measurement": "Clinical outcome", "setting": "[19]; patient AIJ-0005, 300 mg daily", "result": "SD-PR"}, {"measurement": "Clinical outcome (% reduction)", "setting": "[19]; patient AIJ-0005, 300 mg daily", "result": 56, "unit": "%"}, {"measurement": "Clinical outcome (% reduction)", "setting": "[19]; patient AIJ-0015, 400 mg daily", "result": 86, "unit": "%"}, {"measurement": "Clinical outcome", "setting": "[19]; patient AIK-0003, 200 mg daily", "result": "SD (lymphocytosis)"}, {"measurement": "dose dependence of Cmax and AUC0–8 hours", "setting": "[20]", "result": "approximately dose-proportional increases"}, {"measurement": "GI50", "setting": "[21]", "result": 4.3, "unit": "µM"}]}, {"smiles": "C=CC(=O)N1CCC[C@@H](n2nc(-c3ccc(Oc4ccccc4)cc3)c3c(N)ncnc32)C1", "note": "[ibrutinib, reference compound]", "values": [{"measurement": "concentration of maximal effects on BCR downstream signaling", "setting": "[5]", "result": 10, "unit": "nmol/L"}, {"measurement": "sensitivity of REC-BTK^KO cells", "setting": "[7]", "result": "refractory"}, {"measurement": "GI50", "setting": "[12]", "result": 5.82, "unit": "µM"}, {"measurement": "GI50", "setting": "[17]", "result": 14.1, "unit": "µM"}, {"measurement": "GI50", "setting": "[21]", "result": 10.8, "unit": "µM"}]}]}
